Results taken from ChEMBL document CHEMBL4732170, “Discovery of Small-Molecule Antagonists of the PWWP Domain of NSD2” (J Med Chem, 2021).
Activity calls are given as the source filed them. No cut-off for these calls is given here.

How the values were obtained:
[1] = target: T1, Histone-lysine N-methyltransferase NSD2 (Homo sapiens) (UniProt O96028); assay: Binding affinity to NSD2 PWWP1 domain (unknown origin) assessed as change in aggregation temperature at 500 uM by heating at 25 to 85 degC by differential static light scattering method; conditions: for deltaT: filed as antagonist
T1 sequence (whole entry): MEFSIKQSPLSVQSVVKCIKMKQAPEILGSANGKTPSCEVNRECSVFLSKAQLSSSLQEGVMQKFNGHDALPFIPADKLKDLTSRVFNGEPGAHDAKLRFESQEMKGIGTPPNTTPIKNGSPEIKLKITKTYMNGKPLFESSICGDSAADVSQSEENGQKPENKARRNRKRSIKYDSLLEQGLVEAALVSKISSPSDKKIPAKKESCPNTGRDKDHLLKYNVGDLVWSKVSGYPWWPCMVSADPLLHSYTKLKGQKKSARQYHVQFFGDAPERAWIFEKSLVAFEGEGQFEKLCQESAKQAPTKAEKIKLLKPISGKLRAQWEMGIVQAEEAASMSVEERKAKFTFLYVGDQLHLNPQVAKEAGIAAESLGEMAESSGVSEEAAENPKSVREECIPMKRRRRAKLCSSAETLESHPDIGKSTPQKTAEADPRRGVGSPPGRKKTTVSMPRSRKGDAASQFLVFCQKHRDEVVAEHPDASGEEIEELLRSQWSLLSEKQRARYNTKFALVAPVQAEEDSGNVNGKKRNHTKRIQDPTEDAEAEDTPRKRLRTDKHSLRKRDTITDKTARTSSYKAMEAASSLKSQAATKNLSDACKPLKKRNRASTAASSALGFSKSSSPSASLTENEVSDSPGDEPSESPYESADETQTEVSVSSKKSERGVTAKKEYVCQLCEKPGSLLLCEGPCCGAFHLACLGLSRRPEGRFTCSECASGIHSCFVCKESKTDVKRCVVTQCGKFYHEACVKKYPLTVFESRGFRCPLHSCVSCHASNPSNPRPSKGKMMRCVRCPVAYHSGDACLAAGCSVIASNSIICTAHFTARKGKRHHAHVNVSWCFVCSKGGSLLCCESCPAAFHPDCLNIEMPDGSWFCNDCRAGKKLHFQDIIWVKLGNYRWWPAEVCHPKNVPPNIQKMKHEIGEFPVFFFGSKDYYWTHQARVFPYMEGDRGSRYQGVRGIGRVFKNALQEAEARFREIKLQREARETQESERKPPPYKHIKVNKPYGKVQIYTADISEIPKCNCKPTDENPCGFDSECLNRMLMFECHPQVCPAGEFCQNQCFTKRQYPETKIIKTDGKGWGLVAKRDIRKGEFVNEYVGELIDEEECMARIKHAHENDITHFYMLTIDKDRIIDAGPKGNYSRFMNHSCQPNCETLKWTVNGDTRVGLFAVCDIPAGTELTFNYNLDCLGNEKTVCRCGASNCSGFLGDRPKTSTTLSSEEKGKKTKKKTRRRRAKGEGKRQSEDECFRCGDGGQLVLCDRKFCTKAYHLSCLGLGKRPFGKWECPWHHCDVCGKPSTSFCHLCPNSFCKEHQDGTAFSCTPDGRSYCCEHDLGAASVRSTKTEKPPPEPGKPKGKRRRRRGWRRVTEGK

[2] = target: T1, Histone-lysine N-methyltransferase NSD2 (Homo sapiens); assay: (§1) Binding affinity to NSD2 PWWP1 domain (unknown origin) assessed as dissociation constant by surface plasmon resonance analysis
Outline: (§2)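 SPR in single-cycle kinetics, HBS-EP buffer (20 mM HEPES pH 7.4, 150 mM NaCl, 3 mM EDTA, 0.05% Tween-20) with 5% DMSO. Ten concentrations from 200 μM top, twofold dilutions. Contact time 60 s, dissociation 120 s, flow 75 μL/min; Kd derived.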

[3] = target: T2, Histone-lysine N-methyltransferase NSD2 (Homo sapiens, UniProt O96028); assay: as §1; outline: as §2
T2 sequence (O96028 whole entry): T1 sequence (whole entry)

| Structure (SMILES) | Activity [1] | Activity [2] | deltaT [1] [°C] | Kd [3] [µM] |
| --- | --- | --- | --- | --- |
| CC(C)N(Cc1ccc(F)cc1)C(=O)c1ccc(C#N)cc1 | inactive | inactive | – | – |
| COC(=O)c1ccc(C(=O)N2CCCC2c2ccc(F)cc2)cc1 (configuration not stated) | – | – | 1.4 | 173 |
| N#Cc1ccc(C(=O)N(Cc2ccc(F)cc2)C2CCC2)cc1 | – | – | 1.1 | 114 |
| N#Cc1ccc(C(=O)N(Cc2ccc(F)cc2)C2CC2)cc1 | – | – | – | 7 |
| N#Cc1ccc(C(=O)N2CCCC2c2ccccc2)cc1 (configuration not stated) | – | – | 2.4 | 110 |
| Cc1ccc(C(=O)N2CCCC2c2ccc(Cl)cc2)cc1 (configuration not stated) | inactive | inactive | – | – |
| O=C(c1ccc(N2CNC=N2)cc1)N1CCCC1c1ccc(F)cc1 (configuration not stated) | – | – | 1.2 | 297 |
| N#Cc1ccc(C(=O)N2CCCC2c2ccc(Cl)cc2)cc1 (configuration not stated) | – | – | – | 175 |
| N#Cc1ccc(C(=O)N(CC2CCOC2)C2CC2)cc1 (configuration not stated) | – | – | 5.4 | 5.7 |
| N#Cc1ccc(C(=O)N2CCCC2c2ccsc2)cc1 (configuration not stated) | – | – | 2.2 | 178 |
| COc1ccc(C2CCCN2C(=O)c2ccc(C#N)cc2)cc1 (configuration not stated) | – | – | 2.4 | 208 |

Next, values leading:

| Activity [1] | Activity [2] | deltaT [1] [°C] | Kd [3] [µM] | Structure (SMILES) |
| --- | --- | --- | --- | --- |
| inactive | inactive | – | – | O=C(c1ccccc1)N1CCCC1c1ccccc1 (configuration not stated) |
| – | – | 2.8 | 160 | N#Cc1ccc(C(=O)N2CCCC2c2ccncc2)cc1 (configuration not stated) |
| inactive | inactive | – | – | N#Cc1ccc(C(=O)NCc2ccc(F)cc2)cc1 |
| – | – | 2 | 74 | CN(Cc1ccc(F)cc1)C(=O)c1ccc(C#N)cc1 |
| – | – | 2.7 | 138 | N#Cc1ccc(C(=O)N2CCCC2c2ccc3c(c2)OCCO3)cc1 (configuration not stated) |
| inactive | inactive | – | – | N#Cc1ccc(C(=O)N(Cc2ccc(F)cc2)C2CCCCC2)cc1 |
